The record followed here is PubChem BioAssay.

A short description of assay [1]: inhibitors of TNFa-induced NFkB p65 translocation, primary screen, imaging, HUVEC, MLSMR starter and 10KST1 sets (AID 438).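 Also: compound added about 3h40 before a 20 min TNFalpha stimulation.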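 As to inhibition: signal is the nuclear over cytoplasmic p65 intensity ratio per well.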 The note with it: HUVEC TNFa-induced p65 nuclear translocation; cell count: measured here: nuclei count (cytotoxicity indicator), at 2.08 µM; inhibition: at 2 µM, stronger effect = higher value, 0% TNFa-plus-vehicle, 100% no-TNFa wells.
The nature of assay [2]: endothelial E-selectin expression blockers – imaging, HUVEC, immunofluorescence, MLSMR starter and 10KST1 sets, primary screen (AID 487;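 active = visually confirmed hit in the image check and inhibition above 20%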;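 as to inhibition: signal is fraction of cell area covered by stained E-selectin grains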;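 as to nuclei count: 100% = median nuclei count of all wells on the same plate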). The note with it: HUVEC TNFalpha-induced E-selectin immunofluorescence imaging, at 2 µM; inhibition: stronger effect = higher value; nuclei count: measured here: cell number, toxicity.
Assay [3] in a line: Primary imaging screen for DUSP6 inhibitors that restore phospho-Erk in transfected HeLa cells, chemical complementation (AID 609;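 active = compounds giving at least 50% inhibition in the cell-based MKP-3 phosphatase rescue imaging test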;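 as to inhibition: phospho-Erk level distribution per well compared with pooled transfected vehicle control wells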). The following applies: HeLa MKP-3 transfected, phospho-Erk imaging KS statistic, at 10 µM, cells stimulated with TPA for 15 min.
For assay [4], the target named is Dual specificity protein phosphatase 6 (Homo sapiens) (UniProt Q16828). The assay is described as above. The following applies: HeLa MKP-3 transfected, phospho-Erk imaging KS statistic; at 10 µM; stronger effect = higher value; cells stimulated with TPA for 15 min.
Assay [5] has as its target Voltage-gated potassium channel subunit beta-2 (Rattus norvegicus) (UniProt P62483). The assay can be described thus: inhibitors of rat Kvbeta2 reductase activity – biochemical, NADPH fluorescence, primary screen (AID 622;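 active = fluorescence slope higher than the sample average by over 3 SD, cut at about -0.22 in these data, passing the limit was not always enough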;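 also: slope of raw intensity against log time taken from 70 to 1610 s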). The note with it: recombinant KvBeta, 4-cyanobenzaldehyde reduction, at 10 µM, stronger effect = higher value.
The target is the same in assay [6]. Nature of the assay: enhancers of rat Kvbeta2 NADPH turnover – biochemical, NADPH fluorescence, primary screen (AID 623;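 active = NADPH fluorescence slope more negative than the mean of all samples by about 3 SD, 99.7% confidence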;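 also: fluorescence intensity change per second fitted from 20 to 320 s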). The note with it: Recombinant KvBeta, NADPH fluorescence decrease slope, 10 min; at 10 µM; stronger effect = lower value.
Assay [7] deals with Muscarinic acetylcholine receptor M4 (Homo sapiens) (UniProt P08173). The assay can be described thus: M4-linked GIRK flux change, two-sided – cell-based, HEK293 M4/GIRK, thallium flux, BTC-AM, M4 allosteric agonist project, primary screen (AID 625;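 active = fluorescence slope after compound addition differing from the mean of all tested samples at 99.7% confidence, mostly higher but some lower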;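 also: thallium influx through GIRK channels coupled to M4 in HEK293 cells with BTC-AM dye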). The following applies: at 10 µM, actives lie on both sides. An outline of the steps: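 Material – HEK293 cells with M4 receptor and GIRK channels · Buffer or medium – pH 7.3 thallium assay buffer · Doses – one dose, 10 µM final · Timing – cells overnight at 37 °C, BTC-AM loading 1 h, reads 2 min total · Measured by – kinetic fluorescence with BTC-AM dye · Controls – carbachol and DMSO controls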

A short description of assay [8]: inhibitors of larval lipid processing in zebrafish, primary screen, whole organism, PED6 fluorescence, gall bladder and intestine (AID 686;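 active = a full or partial loss of lipid-probe fluorescence in the fish gall bladder, intestine or both, judged by eye; inactive = no fluorescence loss, or compound toxic to the fish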;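 also: larvae 5 to 7 days old with five fish per well; signal comes from phospholipase A2 cleavage of quenched PED6 carried via bile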). The following applies: Zebrafish larvae PED6 lipid processing, fluorescence scoring; screened at 20 µM (by protocol). An outline of the steps: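 system = live zebrafish larvae aged 5-7 days, whole organism | probe or stimulus = ingested quenched lipid PED6 at 100 nM | doses = 20 µM single dose | timing = overnight exposure | detection = fluorescence microscopy with visual scoring of gall bladder and intestine | read-out = visual per-well fluorescence inhibition score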

The nature of assay [9]: loss of swimming-algae plug formation – whole organism, Chlamydomonas reinhardtii, WT vs cilia-less mutant, absorbance, 96-well, primary screen (AID 463189;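 active = inhibition at or above 50% relative to wild type and mutant plate controls; inactive = inhibition below 50%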;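 also: 0% = wild type cc124 cells in DMSO and 100% = ciliumless bld1 mutant cells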). The following applies: Chlamydomonas reinhardtii gravitaxis, OD600 absorbance, 2 days; at 10 µM; stronger effect = higher value.
Setting [10] is: measured here: cell density z-score.
The mark [11] stands for this setting: measured here: nuclear c-Myc green intensity z-score.
The mark [12] stands for this setting: measured here: nuclear pErk red intensity z-score, stronger effect = higher value.

Active and inactive are the calls of the source.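 The calls were made as follows, unless noted: active = inhibition above 20% together with a positive visual image hit; inconclusive = visual image hit but inhibition not above 20%; inactive = no visual image hit.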

Chain of Voltage-gated potassium channel subunit beta-2 (Rattus norvegicus) (P62483 whole entry, looked up): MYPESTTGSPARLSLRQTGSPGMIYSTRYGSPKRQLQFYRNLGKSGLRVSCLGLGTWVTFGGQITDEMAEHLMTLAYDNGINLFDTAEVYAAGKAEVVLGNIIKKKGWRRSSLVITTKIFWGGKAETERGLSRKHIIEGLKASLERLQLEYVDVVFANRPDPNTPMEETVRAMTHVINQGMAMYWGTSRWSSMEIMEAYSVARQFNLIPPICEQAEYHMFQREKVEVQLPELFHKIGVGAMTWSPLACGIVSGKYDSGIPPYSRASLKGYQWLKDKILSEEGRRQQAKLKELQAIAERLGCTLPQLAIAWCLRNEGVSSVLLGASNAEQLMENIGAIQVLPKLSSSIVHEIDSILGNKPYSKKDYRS
Chain of Muscarinic acetylcholine receptor M4 (Homo sapiens) (P08173 whole entry, looked up): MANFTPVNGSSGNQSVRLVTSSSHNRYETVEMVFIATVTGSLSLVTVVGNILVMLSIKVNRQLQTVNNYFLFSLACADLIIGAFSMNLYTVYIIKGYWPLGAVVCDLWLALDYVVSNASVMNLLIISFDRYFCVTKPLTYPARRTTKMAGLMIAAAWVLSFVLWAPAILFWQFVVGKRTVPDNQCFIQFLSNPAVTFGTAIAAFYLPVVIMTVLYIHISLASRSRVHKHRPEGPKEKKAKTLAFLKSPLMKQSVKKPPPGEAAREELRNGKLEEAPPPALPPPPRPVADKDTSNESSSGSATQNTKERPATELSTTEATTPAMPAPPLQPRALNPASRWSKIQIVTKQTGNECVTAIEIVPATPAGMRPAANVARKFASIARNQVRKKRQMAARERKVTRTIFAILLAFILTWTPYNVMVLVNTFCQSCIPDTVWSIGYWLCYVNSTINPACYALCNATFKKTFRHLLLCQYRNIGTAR
Chain of Dual specificity protein phosphatase 6 (Homo sapiens) (Q16828 whole entry, looked up): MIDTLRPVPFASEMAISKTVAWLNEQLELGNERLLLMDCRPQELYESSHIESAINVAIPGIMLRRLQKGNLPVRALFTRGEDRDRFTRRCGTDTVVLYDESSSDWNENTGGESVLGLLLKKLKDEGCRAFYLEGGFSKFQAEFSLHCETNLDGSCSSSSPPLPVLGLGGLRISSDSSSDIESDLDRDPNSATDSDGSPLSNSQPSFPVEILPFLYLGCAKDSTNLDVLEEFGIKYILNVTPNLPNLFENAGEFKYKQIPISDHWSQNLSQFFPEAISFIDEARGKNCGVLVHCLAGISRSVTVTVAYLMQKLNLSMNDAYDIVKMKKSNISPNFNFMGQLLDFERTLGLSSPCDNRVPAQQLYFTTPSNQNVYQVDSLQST

Consider `Cc1sc(-n2c(C)ccc2C)c(C#N)c1C`, for which the cell count in assay [1] was found to be 411. For the same compound, the inhibition is -2% (inactive) in assay [1], -11.7% (inactive) in [2], 7.73% (inactive) in assay [4] and -3.1% (inactive) in assay [9]. Further, in assay [2], the nuclei count is 144%. Moreover, the z-score was -1.09 in assay [3] (setting [10]), -0.0847 in [3] (setting [11]) and 1.07 in assay [3] (setting [12]). For the same compound, the fluorescence slope in assay [5] is -0.505 (inactive); in [7], 0.00469 (inactive). Besides, the NADPH fluorescence slope in [6] was -9.6e-05 (inactive). Also, in assay [8], the call was inactive.
Regarding `CCOc1ccc(N2C(=O)CC(N)C2=O)cc1` (stereo unspecified), the cell count in assay [1] came to 726. Moreover, the inhibition is 11.3% (inactive) in assay [1], 33.5% (inactive) in [2], -13.3% (inactive) in assay [4] and 19.4% (inactive) in assay [9]. In [2], this compound displayed a nuclei count of 123%. The z-score in assay [3] (setting [10]) is -0.139; in assay [3] (setting [11]), 1.28; in assay [3] (setting [12]) it was 0.161. For the same compound, the fluorescence slope was -0.462 (inactive) in assay [5] and 0.00592 (inactive) in assay [7]. Moreover, the NADPH fluorescence slope in [6] is -5.8e-05 (inactive). In [8], the outcome was inactive.
As for `O=C(CC1SC2=NCCN2C1=O)Nc1ccccc1` (stereo unspecified), the cell count in assay [1] was 693. Moreover, the inhibition in assay [1] was -7.8% (inactive); in [2], -79.2% (inactive); in [4], 18.6% (inactive); in [9] it was -0.757% (inactive). The compound further registered a nuclei count in assay [2] of 167%. Moreover, the values for the z-score in assay [3] (setting [10]), in [3] (setting [11]) and in [3] (setting [12]) were -0.578, 0.509 and 0.504, respectively. Further, the fluorescence slope was -0.42 (inactive) in [5] and 0.00447 (inactive) in assay [7]. The NADPH fluorescence slope in assay [6] is -5.8e-05 (inactive). Besides, the compound was classed as inactive in assay [8].
For the compound `C=CCn1c(SCC(=O)c2ccc(NS(=O)(=O)c3ccccc3)cc2)nnc1-c1cccs1`, in assay [1], the cell count was 682. Also, the inhibition in [1] is 3.2% (inactive); in [2], -98.4% (inactive); in assay [4], -13.3% (inactive); in [9], -10.7% (inactive). Moreover, in assay [2], the nuclei count is 156%. Besides, the z-score was -0.412 in assay [3] (setting [10]), -0.46 in assay [3] (setting [11]) and 0.993 in [3] (setting [12]). The fluorescence slope in assay [5] is -0.473 (inactive); in assay [7] it was 0.00636 (inactive). Moreover, the NADPH fluorescence slope in assay [6] is -4.5e-05 (inactive). In addition, the outcome in assay [8] was inactive.
Regarding `Cc1ccc(-n2c(SCC(=O)NCc3ccco3)nc3nc4c(cc3c2=O)COC(C)(C)C4)cc1`, in assay [1], the cell count was determined as 518. In addition, the inhibition in assay [1] is -21.3% (inactive); in assay [2], 9.1% (inactive); in assay [4], 3.97% (inactive); in assay [9] it was 17% (inactive). This compound showed a nuclei count in [2] of 176%. Moreover, the values for the z-score in assay [3] (setting [10]), in [3] (setting [11]) and in assay [3] (setting [12]) were 0.611, -1.97 and 0.29, respectively. For the same compound, the fluorescence slope is -0.408 (inactive) in assay [5] and 0.00603 (inactive) in assay [7]. Also, in [6], the NADPH fluorescence slope was -1.9e-05 (inactive). The compound was classed as inactive in assay [8].
On to `CCCCC(CCC(=O)Nc1ccc(C(=O)OCC)cc1)C(=O)O` (stereo unspecified), for which the cell count in assay [1] amounted to 378. Further, the inhibition was -11.3% (inactive) in [1], -153% (inactive) in assay [2], -0.608% (inactive) in assay [4] and 5.13% (inactive) in assay [9]. The same compound returned a nuclei count in [2] of 159%. Moreover, the z-score is -0.634 in [3] (setting [10]), -1.85 in assay [3] (setting [11]) and 0.598 in assay [3] (setting [12]). Further, the fluorescence slope in [5] is -0.468 (inactive); in assay [7], 0.00338 (inactive). For the same compound, the NADPH fluorescence slope in [6] was -0.000129 (inactive). Also, in [8], the compound was classed as inactive.
Turning to `COc1cccc(C2CC(c3ccccc3Cl)n3nc(N)nc3N2)c1` (stereo unspecified), the cell count in assay [1] was determined as 399. The inhibition in assay [1] was -1.4% (inactive); in assay [2] it was -136% (inactive); in assay [4], 24.4% (inactive); in [9], 29.4% (inactive). Moreover, the nuclei count in assay [2] was 131%. For the same compound, the z-score was 0.0849 in [3] (setting [10]), 1.44 in assay [3] (setting [11]) and -0.355 in assay [3] (setting [12]). The figures for the fluorescence slope in assay [5] and in assay [7] were -0.464 (inactive) and 0.00588 (inactive), respectively. The NADPH fluorescence slope in assay [6] was -7.1e-05 (inactive). Besides, the outcome in [8] was inactive.

As usually defined, the inhibition is the drop in the measured response relative to a control, in per cent.
